Results reported in ChEMBL document CHEMBL4118253, “Expedient synthesis and biological evaluation of alkenyl acyclic nucleoside phosphonate prodrugs” (Bioorg Med Chem, 2018).

Tests used:
Human alphaherpesvirus 1 [1] = assay: Antiviral activity against Herpes simplex virus 1 KOS infected in HEL cells assessed as inhibition of virus-induced cytopathicity; assay type: functional, organism-based; settings: Human alphaherpesvirus 1, KOS
Human alphaherpesvirus 2 = assay: Antiviral activity against Herpes simplex virus 2 G infected in HEL cells assessed as inhibition of virus-induced cytopathicity; assay type: functional, organism-based; settings: Human alphaherpesvirus 2, strain G
Human alphaherpesvirus 1 [2] = assay: Antiviral activity against acyclovir-resistant thymidine kinase deficient Herpes simplex virus 1 KOS infected in HEL cells assessed as inhibition of virus-induced cytopathicity; assay type: functional, organism-based; settings: Human alphaherpesvirus 1, KOS
Vaccinia virus = assay: Antiviral activity against Vaccinia virus infected in HEL cells assessed as inhibition of virus-induced cytopathicity; assay type: functional, organism-based; settings: Orthopoxvirus vaccinia
Human adenovirus 2 = assay: Antiviral activity against Adenovirus 2 infected in HEL cells assessed as inhibition of virus-induced cytopathicity; assay type: functional, organism-based; settings: Human mastadenovirus C
Human coronavirus 229E = assay: Antiviral activity against Human coronavirus 229E infected in HEL cells assessed as inhibition of virus-induced cytopathicity; assay type: functional, organism-based
Human respirovirus 3 = assay: Antiviral activity against Parainfluenza virus 3 infected in human HeLa cells assessed as inhibition of virus-induced cytopathicity; assay type: functional, organism-based; settings: Human respirovirus 3, HeLa
[3] = system: Mammalian orthoreovirus 1; assay: Antiviral activity against Reovirus-1 infected in human HeLa cells assessed as inhibition of virus-induced cytopathicity; assay type: functional, organism-based; settings: Mammalian orthoreovirus 1, HeLa
[4] = system: Vesicular stomatitis virus; assay: Antiviral activity against Vesicular stomatitis virus infected in human HeLa cells assessed as inhibition of virus-induced cytopathicity; assay type: functional, organism-based
[5] = system: Respiratory syncytial virus; assay: Antiviral activity against Respiratory syncytial virus infected in human HeLa cells assessed as inhibition of virus-induced cytopathicity; assay type: functional, organism-based
Influenza A virus [6] = assay: Antiviral activity against Influenza A virus H1N1 infected in MDCK cells assessed as inhibition of virus-induced cytopathicity by MTS assay; assay type: functional, organism-based
Influenza A virus H3N2 [7] = assay: Antiviral activity against Influenza A virus H3N2 infected in MDCK cells assessed as inhibition of virus-induced cytopathicity by MTS assay; assay type: functional, organism-based
Influenza B virus [8] = assay: Antiviral activity against Influenza B virus infected in MDCK cells assessed as inhibition of virus-induced cytopathicity by MTS assay; assay type: functional, organism-based
Human alphaherpesvirus 3 [9] = assay: Antiviral activity against thymidine kinase expressing Varicella-Zoster virus infected in HEL cells assessed as reduction in virus plaque formation; assay type: functional, organism-based; settings: Human alphaherpesvirus 3, HEL
Human alphaherpesvirus 3 [10] = assay: Antiviral activity against thymidine kinase deficient Varicella-Zoster virus infected in HEL cells assessed as reduction in virus plaque formation; assay type: functional, organism-based; settings: Human alphaherpesvirus 3, HEL
Human betaherpesvirus 5 [11] = assay: Antiviral activity against Human cytomegalovirus AD169 infected in HEL cells assessed as inhibition of virus-induced cytopathicity; assay type: functional, organism-based; settings: Human betaherpesvirus 5, AD169, HEL
Human betaherpesvirus 5 [12] = assay: Antiviral activity against Human cytomegalovirus Davis infected in HEL cells assessed as inhibition of virus-induced cytopathicity; assay type: functional, organism-based; settings: Human betaherpesvirus 5, Davis
[13] = Cytotoxicity against HEL cells assessed as alteration of cell morphology by microscopic analysis; assay type: cell-based; settings: human
How it was run: (§1)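 The value is the minimal cytotoxic concentration (MCC), the lowest concentration that causes a microscopically visible change in cell morphology. It was read in the same HEL or Vero cell cultures used for the antiviral tests.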

Sindbis virus = assay: Antiviral activity against Sindbis Virus infected in African green monkey Vero cells assessed as inhibition of virus-induced cytopathicity; assay type: functional, organism-based
Coxsackievirus B4 = assay: Antiviral activity against Coxsackie virus B4 infected in African green monkey Vero cells assessed as inhibition of virus-induced cytopathicity; assay type: functional, organism-based; settings: Enterovirus B
Punta Toro virus = assay: Antiviral activity against Punta Toro virus infected in African green monkey Vero cells assessed as inhibition of virus-induced cytopathicity; assay type: functional, organism-based
Yellow fever virus = assay: Antiviral activity against Yellow fever virus infected in African green monkey Vero cells assessed as inhibition of virus-induced cytopathicity; assay type: functional, organism-based
[14] = Cytotoxicity against African green monkey Vero cells assessed as alteration of cell morphology by microscopic analysis; assay type: cell-based; settings: chlorocebus sabaeus; how it was run: as §1
[15] = Cytotoxicity against human HeLa cells assessed as alteration of cell morphology by microscopic analysis; assay type: cell-based
[16] = Cytotoxicity against MDCK cells assessed as alteration of cell morphology by microscopic analysis; assay type: cell-based, Canis lupus familiaris; settings: dog
Influenza A virus [17] = assay: Antiviral activity against Influenza A virus H1N1 infected in MDCK cells assessed as inhibition of virus-induced visual cytopathicity; assay type: functional, organism-based
Influenza A virus H3N2 [18] = assay: Antiviral activity against Influenza A virus H3N2 infected in MDCK cells assessed as inhibition of virus-induced visual cytopathicity; assay type: functional, organism-based
Influenza B virus [19] = assay: Antiviral activity against Influenza B virus infected in MDCK cells assessed as inhibition of virus-induced visual cytopathicity; assay type: functional, organism-based
[20] = Half life in human serum by 31P NMR analysis; assay type: ADME, cell-free
[21] = Half life in rat serum by 31P NMR analysis; assay type: ADME, cell-free

Row | SMILES | EC50 (Human alphaherpesvirus 1 [1]) [µM] | EC50 (Human alphaherpesvirus 2) [µM] | EC50 (Human alphaherpesvirus 1 [2]) [µM] | EC50 (Vaccinia virus) [µM] | EC50 (Human adenovirus 2) [µM] | EC50 (Human coronavirus 229E) [µM] | EC50 (Human respirovirus 3) [µM] | EC50 [3] [µM] | EC50 [4] [µM] | EC50 [5] [µM] | EC50 (Influenza A virus [6]) [µM] | EC50 (Influenza A virus H3N2 [7]) [µM] | EC50 (Influenza B virus [8]) [µM] | EC50 (Human alphaherpesvirus 3 [9]) [µM] | EC50 (Human alphaherpesvirus 3 [10]) [µM] | EC50 (Human betaherpesvirus 5 [11]) [µM] | EC50 (Human betaherpesvirus 5 [12]) [µM] | MCC [13] [µM] | EC50 (Sindbis virus) [µM] | EC50 (Coxsackievirus B4) [µM] | further results
1 | C/C(=C\CP(=O)(N[C@@H](C)C(=O)OCc1ccccc1)Oc1ccccc1)Cn1ccc(=O)[nH]c1=O (some centres undefined) | > 100 | > 100 | > 100 | > 100 | > 100 | > 100 | > 100 | > 100 | > 100 | > 100 | > 100 | > 100 | > 100 | > 100 | > 100 | > 100 | > 100 | > 100 | > 100 | > 100 | EC50 (Punta Toro virus): > 100 µM; EC50 (Yellow fever virus): > 100 µM; MCC [14]: > 100 µM; MCC [15]: > 100 µM; MCC [16]: > 100 µM; EC50 (Influenza A virus [17]): > 100 µM; EC50 (Influenza A virus H3N2 [18]): > 100 µM; EC50 (Influenza B virus [19]): > 100 µM
2 | C/C(=C\CP(=O)(N[C@@H](C)C(=O)OC(C)C)Oc1cccc2ccccc12)Cn1ccc(=O)[nH]c1=O (some centres undefined) | > 100 | > 100 | > 100 | > 100 | > 100 | > 100 | > 100 | > 100 | > 100 | > 100 | > 100 | > 100 | > 100 | 20 | > 100 | > 100 | > 100 | > 100 | > 100 | > 100 | EC50 (Punta Toro virus): > 100 µM; EC50 (Yellow fever virus): > 100 µM; MCC [14]: > 100 µM; MCC [15]: > 100 µM; MCC [16]: > 100 µM; EC50 (Influenza A virus [17]): > 100 µM; EC50 (Influenza A virus H3N2 [18]): > 100 µM; EC50 (Influenza B virus [19]): > 100 µM
3 | C/C(=C/CP(=O)(N[C@@H](C)C(=O)OC(C)C)Oc1cccc2ccccc12)Cn1cc(C)c(=O)[nH]c1=O (some centres undefined) | > 100 | > 100 | > 100 | > 100 | > 100 | > 100 | > 100 | > 100 | > 100 | > 100 | > 100 | > 100 | > 100 | 39.9 | 41.6 | > 20 | 44.7 | 100 | > 100 | > 100 | EC50 (Punta Toro virus): > 100 µM; EC50 (Yellow fever virus): > 100 µM; MCC [14]: ≥ 20 µM; MCC [15]: ≥ 20 µM; MCC [16]: 100 µM; EC50 (Influenza A virus [17]): > 100 µM; EC50 (Influenza A virus H3N2 [18]): > 100 µM; EC50 (Influenza B virus [19]): > 100 µM
4 | C/C(=C/CP(=O)(N[C@@H](C)C(=O)OC(C)C)Oc1cccc2c1CCCC2)Cn1ccc(=O)[nH]c1=O (some centres undefined) | > 100 | > 100 | > 100 | > 100 | > 100 | > 100 | > 100 | > 100 | > 100 | > 100 | 100 | > 100 | > 100 | 58.5 | 100 | > 20 | 54.7 | 100 | > 100 | > 100 | EC50 (Punta Toro virus): > 100 µM; EC50 (Yellow fever virus): > 100 µM; MCC [14]: > 100 µM; MCC [15]: > 100 µM; MCC [16]: 100 µM; EC50 (Influenza A virus [17]): > 100 µM; EC50 (Influenza A virus H3N2 [18]): > 100 µM; EC50 (Influenza B virus [19]): > 100 µM
5 | C/C(=C\CP(=O)(N[C@@H](C)C(=O)OC(C)C)Oc1cccc2c1CCCC2)Cn1ccc(=O)[nH]c1=O (some centres undefined) | > 100 | > 100 | > 100 | > 100 | > 100 | > 100 | > 100 | > 100 | > 100 | > 100 | > 100 | > 100 | > 100 | 29.9 | 71.5 | > 100 | > 100 | > 100 | > 100 | > 100 | EC50 (Punta Toro virus): > 100 µM; EC50 (Yellow fever virus): > 100 µM; MCC [14]: > 100 µM; MCC [15]: > 100 µM; MCC [16]: > 100 µM; EC50 (Influenza A virus [17]): > 100 µM; EC50 (Influenza A virus H3N2 [18]): > 100 µM; EC50 (Influenza B virus [19]): > 100 µM
6 | C/C(=C\CP(=O)(N[C@@H](C)C(=O)OC(C)C)Oc1ccccc1)Cn1ccc(=O)[nH]c1=O (some centres undefined) | > 100 | > 100 | > 100 | > 100 | > 100 | > 100 | > 100 | > 100 | > 100 | > 100 | > 100 | > 100 | > 100 | > 100 | > 100 | > 100 | > 100 | > 100 | > 100 | > 100 | EC50 (Punta Toro virus): > 100 µM; EC50 (Yellow fever virus): > 100 µM; MCC [14]: > 100 µM; MCC [15]: > 100 µM; MCC [16]: > 100 µM; EC50 (Influenza A virus [17]): > 100 µM; EC50 (Influenza A virus H3N2 [18]): > 100 µM; EC50 (Influenza B virus [19]): > 100 µM
7 | C/C(=C\CP(=O)(N[C@@H](C)C(=O)OCc1ccccc1)Oc1cccc2c1CCCC2)Cn1ccc(=O)[nH]c1=O (some centres undefined) | > 100 | > 100 | > 100 | > 100 | > 100 | > 100 | > 100 | > 100 | > 100 | > 100 | > 100 | > 100 | > 100 | 55.7 | 52.5 | > 100 | > 100 | > 100 | > 100 | > 100 | EC50 (Punta Toro virus): > 100 µM; EC50 (Yellow fever virus): > 100 µM; MCC [14]: ≥ 100 µM; MCC [15]: ≥ 100 µM; MCC [16]: > 100 µM; EC50 (Influenza A virus [17]): > 100 µM; EC50 (Influenza A virus H3N2 [18]): > 100 µM; EC50 (Influenza B virus [19]): > 100 µM
8 | C/C(=C\CP(=O)(N[C@@H](C)C(=O)OCc1ccccc1)Oc1cccc2ccccc12)Cn1ccc(=O)[nH]c1=O (some centres undefined) | > 100 | > 100 | > 100 | > 100 | > 100 | > 100 | > 100 | > 100 | > 100 | > 100 | > 100 | > 100 | > 100 | 100 | 58.5 | > 100 | > 100 | > 100 | > 100 | > 100 | EC50 (Punta Toro virus): > 100 µM; EC50 (Yellow fever virus): > 100 µM; MCC [14]: > 100 µM; MCC [15]: > 100 µM; MCC [16]: > 100 µM; EC50 (Influenza A virus [17]): > 100 µM; EC50 (Influenza A virus H3N2 [18]): > 100 µM; EC50 (Influenza B virus [19]): > 100 µM
9 | C/C(=C\CP(=O)(N[C@@H](C)C(=O)OC(C)C)Oc1cccc2c1CCCC2)Cn1cc(C)c(=O)[nH]c1=O (some centres undefined) | > 100 | > 100 | > 100 | > 100 | > 100 | > 100 | > 100 | > 100 | > 100 | > 100 | > 100 | > 100 | > 100 | 58.5 | 53.5 | > 100 | > 20 | > 100 | > 100 | > 100 | EC50 (Punta Toro virus): > 100 µM; EC50 (Yellow fever virus): > 100 µM; MCC [14]: ≥ 20 µM; t1/2 [20]: > 12 h; t1/2 [21]: > 12 h; MCC [15]: ≥ 20 µM; MCC [16]: > 100 µM; EC50 (Influenza A virus [17]): > 100 µM; EC50 (Influenza A virus H3N2 [18]): > 100 µM; EC50 (Influenza B virus [19]): > 100 µM
